Compounds with a hit are over-represented: about 3% of the library has one in this group of screens.
Apaf-1 inh – inhibitors of human Apaf-1 apoptosome, primary screen, biochemical, DEVD-Rh110 fluorescence, uHTS; actives 0.71% (n = 330,000); Apoptotic protease-activating factor 1 (Homo sapiens), O14727; inhibition, % at 20 µM; reconstituted apoptosome caspase-3 activity; active = inhibition of at least 40% at 20 µM;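 also: plate controls were DMSO wells for no effect and DEVD-CHO caspase inhibitor wells for full effect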
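Assay system – apoptosome proteins · Medium – Hepes buffer, pH 7.5 · Also added – cytochrome c with DEVD-Rh110 · Timing – 30 min compound preincubation, 50 min activation, room temperature · Detection – Rh110 fluorescence, excitation 480 nm, emission 540 nm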
MEKK2 mut-MEK5 – MEK5 binding signal on mutant MEKK2 PB1, primary screen, biochemical, multiplex bead flow cytometry, Alexa488-MEK5 | Alexa488-MEK5 binding to MEKK2 mutant | percent response, % at 10 µM | actives 0.35% (n = 290,000); in the data active = percent response above about 24%, passing the limit was not always enough
MEKK3 PB1 HTS – modulators of MEKK3-MEK5 PB1 binding, primary screen, biochemical, wildtype MEKK3, multiplex bead flow cytometry, Alexa488-MEK5. binding response (% of control), % at 10 µM. AID 1529, 2009. actives 1.4% (n = 290,000). Mitogen-activated protein kinase kinase kinase 3 (Homo sapiens), Q99759. bead-based flow cytometry, Alexa488-MEK5 binding to MEKK3; actives lie on both sides; 0 = blocked by unlabeled MEK5, 100 = vehicle;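 active = binding response more than 3 SD above or below the average of its plate-row segment, actives on both sides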;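 also: Alexa488 bead fluorescence after subtracting the streptavidin-only scavenger bead signal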
UBC13 inh – UBC13 polyubiquitin chain formation inhibitors, primary screen, biochemical, TR-FRET, uHTS. Ubiquitin-conjugating enzyme E2 N (Homo sapiens), P61088. inhibition, % at 20 µM. actives 0.47% (n = 330,000). AID 485273, 2010; in the data active = inhibition above about 45%, passing the limit was not always enough
Target sequence (P61088 whole entry, looked up): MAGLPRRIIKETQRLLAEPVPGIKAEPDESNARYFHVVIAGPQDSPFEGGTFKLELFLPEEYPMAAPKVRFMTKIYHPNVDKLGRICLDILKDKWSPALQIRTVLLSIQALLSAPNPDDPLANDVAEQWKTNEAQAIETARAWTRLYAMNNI
MEKK2wt PB1 HTS – modulators of MEK5 binding to wildtype MEKK2, primary screen, biochemical, multiplex bead flow cytometry, Alexa488-MEK5; Mitogen-activated protein kinase kinase kinase 2 (Homo sapiens), Q9Y2U5; Alexa488-MEK5 binding to MEKK2 WT; actives lie on both sides; binding response (% of control), % at 10 µM; actives 1.1% (n = 290,000); in the data active = binding response below about 67% or above about 130%
UCH37 DUB inh – inhibitors of human UCH37 deubiquitinase, primary screen, biochemical, Ub-AMC cleavage, fluorescence; Ubiquitin carboxyl-terminal hydrolase isozyme L5 (Homo sapiens), Q9Y5K5; purified proteasome/UCH37; inhibition, % (concentration not given with the values); actives 0.33% (n = 330,000); AID 588478, 2011;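 active = mean inhibition over replicate wells above about 20%, limit read from the data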;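 also: 0% = compound-free wells with enzyme and 100% = wells lacking proteasome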
Target sequence (Q9Y5K5 whole entry, looked up): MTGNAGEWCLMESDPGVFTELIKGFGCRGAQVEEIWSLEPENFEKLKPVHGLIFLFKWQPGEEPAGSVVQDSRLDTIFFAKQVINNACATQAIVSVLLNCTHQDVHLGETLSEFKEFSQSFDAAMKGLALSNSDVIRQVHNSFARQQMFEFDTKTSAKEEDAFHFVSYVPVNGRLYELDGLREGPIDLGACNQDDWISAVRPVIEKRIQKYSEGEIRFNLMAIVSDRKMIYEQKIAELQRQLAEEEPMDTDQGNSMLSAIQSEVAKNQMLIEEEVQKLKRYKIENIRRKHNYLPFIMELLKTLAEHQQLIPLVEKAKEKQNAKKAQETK
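Material: human UCH37 enzyme supplied as purified proteasome complex / Amount: 0.15 nM proteasome as dispensed / Buffer or medium: pH 7.4 Tris-HCl (50 mM) with ovalbumin, ATP-MgCl2, DTT / Times: preincubation 30 min, reaction 25 min, room temperature / Technique: AMC fluorescence from Ub-AMC cleavage, excitation 355 nm, emission 460 nm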
Apaf-1 inh conf2 – Apaf-1 inhibitors, single-dose retest, confirmation, biochemical, fluorescence, DEVD-Rh110, 20 µM; shares compounds with Apaf-1 inh; reconstituted apoptosome, caspase-3 DEVD-Rh110 fluorescence; inhibition, % at 20 µM; actives 25% (n = 1,800); AID 504614, 2011;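 active = mean inhibition of at least 40% at 20 µM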;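 also: plate controls were DMSO wells for no effect and DEVD-CHO caspase inhibitor control wells for full effect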
Rh110 quench – Rh110 fluorescence interference by putative Apaf-1 inhibitors, confirmation, artefact control for Apaf-1 inhibitor project, biochemical, 20 µM | shares compounds with Apaf-1 inh | quenched caspase reaction | AID 504615, 2011 | 1,800 tested, under 10 active | activation (fluorescence interference), % at 20 µM;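 active = signal rise of 40% or more at 20 µM, treated as a fluorescence artifact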
Fluor interf inh – fluorescence interference of Apaf-1 inhibitor hits, dose response, artefact control for Apaf-1 inhibitor project | IC50, µM | 460 tested, under 10 active | shares compounds with Apaf-1 inh | AID 588538, 2011 | fluorescence interference counterscreen, Apaf-1 assay format; call rule not given here
Starred values were filed as active, the others as inactive; nt = no result shown.

SMILES | Apaf-1 inh | MEKK2 mut-MEK5 | MEKK3 PB1 HTS | UBC13 inh | MEKK2wt PB1 HTS | UCH37 DUB inh | Apaf-1 inh conf2 | Rh110 quench | others
Cc1ccc(CC2SC(N)=NC2=O)cc1 (stereo not given) | -4 | -5 | 99 | -6 | 96 | 1 | nt | nt
COc1ccccc1N1C(C)=CC(=C(C#N)c2nc3ccccc3s2)C=C1C | 56* | -2 | 97 | -14 | 85 | 1 | 23 | 1
O=C(/C=C/c1ccc(O)cc1)c1ccc(NC2=C(N3CCCCC3)C(=O)c3ccccc3C2=O)cc1 | 76* | -12 | 74 | -65 | 69 | 22* | 95* | 0 | Fluor interf inh=>100
N#Cc1c(N)n(CCNC(=O)c2ccc(Cl)cc2)c2nc3ccccc3nc12 | 67* | 9 | 108 | -2 | 113 | -243 | 22 | 4
O=C(O)c1ccccc1C=NN1CCN(C2c3ccccc3-c3ccccc32)CC1 | nt | nt | nt | nt | nt | 2 | nt | nt
COc1ccccc1NC(=O)CNC(c1ccccc1)c1ccccc1 | 19 | -1 | 103 | 2 | 98 | 1 | nt | nt
COc1cc(OC)c2c(-c3ccccc3)cc(=O)oc2c1C(CCN1CCOCC1)c1ccc(N(C)C)cc1 (stereo not given) | 52* | nt | nt | nt | nt | nt | 11 | -2
CCC(=O)N1CCc2cc(S(=O)(=O)NCCC(=O)NCc3ccccc3OC)ccc21 | -6 | -5 | 96 | 4 | 95 | 3 | nt | nt
CC(=O)c1ccc(OC(C)C(=O)NCC2(N3CCOCC3)CCCCC2)cc1 (stereo not given) | 0 | nt | nt | 2 | nt | 4 | nt | nt
O=C1CCNc2cc3ccccc3cc21 | 62* | 0 | 98 | -40 | 94 | -276 | 20 | 11
CCN(CC(=O)NCc1cccs1)C(=O)CCCOc1ccc(C(C)(C)C)cc1 | 42* | nt | nt | 10 | nt | 1 | 34 | 11
Cc1ccc2cc(CN(C(=O)c3ccco3)c3ccccc3C)c(=O)[nH]c2c1 | 16 | 14 | 104 | 9 | 100 | 0 | nt | nt
O=S(=O)(c1ccc(Br)cc1)N1CCN(c2ccc3nnc(-c4ccccc4)n3n2)CC1 | 41* | 9 | 116 | 35 | 108 | -3 | 55* | 12 | Fluor interf inh=>100
COc1ccc2[nH]c(=O)c(C(c3nnnn3CC3CCCO3)N3CCc4ccccc4C3)cc2c1 (stereo not given) | 5 | -5 | 94 | 8 | 95 | -57 | nt | nt
CCCN1CCN(C(=O)C2CCN(S(=O)(=O)c3c(C)noc3/C=C/c3ccc(C)cc3)CC2)CC1 | 61* | 10 | 104 | 20 | 130 | 3 | 27 | 1
CN1CCc2cc3c(c4c2[C@H]1[C@H](O)c1ccccc1-4)OCO3 | 48* | 4 | 106 | -85 | 102 | -2 | 34 | 3
COC(=O)N/N=C/c1cc(C)n(-c2ccc(Br)cc2)c1C | -12 | -31 | 73 | 0 | 81 | nt | nt | nt
Cc1cc2cc(C(c3nnnn3Cc3ccco3)N3CCc4ccccc4C3)c(=O)[nH]c2cc1C (stereo not given) | 41* | 3 | 104 | -7 | 94 | -8 | 24 | 10
COC(=O)CCC(=O)OC1(C)C(=O)C=C2C=C(C3CC3)N(C3CC3)C=C2C1=O (stereo not given) | 54* | 5 | 109 | -38 | 96 | 2 | 37 | -2
O=C(Nc1nc2c(F)cc(F)cc2s1)c1ccccn1 | -5 | -1 | 96 | -6 | 95 | 1 | nt | nt
O=C1NCC(c2ccccc2)C1C(=O)N/N=C\c1ccc(-c2cccc(Cl)c2Cl)o1 (stereo not given) | 40* | -1 | 100 | 2 | 96 | nt | 20 | 7
COc1cc([N+](=O)[O-])ccc1-c1ccc(/C=N\n2cnnc2)o1 | -11 | 0 | 103 | -7 | 97 | nt | nt | nt
Cc1cccc(N2CCN(C(=O)c3ccc4nc(-c5ccco5)c(-c5ccco5)nc4c3)CC2C)c1 (stereo not given) | 60* | -2 | 103 | -32 | 92 | -22 | 22 | -1
CCN(CC)S(=O)(=O)c1ccc(N2CCOCC2)c(NC(=O)C23CC4CC(CC(Cl)(C4)C2)C3)c1 | 17 | -2 | 101 | -4 | 103 | 1 | nt | nt
O=C(/C=C/c1ccco1)c1ccc(NC(=O)C23CC4CC(CC(C4)C2)C3)cc1 | 45* | 4 | 98 | -1 | 88 | 4 | 15 | 4
SMILES | Apaf-1 inh | MEKK2 mut-MEK5 | MEKK3 PB1 HTS | UBC13 inh | MEKK2wt PB1 HTS | UCH37 DUB inh | Apaf-1 inh conf2 | Rh110 quench | others
O=C1C(Cl)=C(NCc2cccnc2)C(=O)c2ccccc21 | 85* | -2 | 99 | -447 | 100 | 25* | 65* | 8 | Fluor interf inh=>100
O=c1cc(-c2cccs2)oc2ccc(Cl)cc12 | 10 | -5 | 97 | -4 | 92 | -60 | nt | nt
Cn1cccc1/C=N/NC(=O)Cc1cccs1 | -17 | -3 | 100 | -3 | 91 | nt | nt | nt
COC(=O)c1ccc(C2/C(=C(\O)c3cccc(OC)c3)C(=O)C(=O)N2CCCN2CCOCC2)cc1 (stereo not given) | 0 | 5 | 98 | -3 | 101 | 7 | nt | nt
C=C(C)[C@@H](O)COc1c2ccoc2cc2oc(=O)ccc12 | 2 | nt | nt | 10 | nt | -7 | nt | nt
Cc1cc(O)c2c(c1O)C(=O)[C@]13C(=C2O)C(=O)[C@@H]2[C@@H](O)[C@H]1[C@@H]1[C@H](O)[C@H]3C(=O)C3=C(O)c4c(O)cc(C)c(O)c4C(=O)[C@]312 | 69* | nt | nt | -276 | nt | 21* | 59* | 7 | Fluor interf inh=>100
O=C1/C(=N\S(=O)(=O)c2cccs2)C([n+]2ccc(CCCc3ccccc3)cc2)=C([O-])c2ccccc21 | 46* | -11 | 99 | -90 | 99 | 7 | 13 | -6
CC(=O)OCC1=C(C(=O)O)N2C(=O)C(NC(=O)c3ccc(COc4cccc(Cl)c4Cl)o3)C2SC1 (stereo not given) | 9 | -3 | 95 | -17 | 94 | 2 | nt | nt
COc1cccc(N2CCN(CC(=O)Nc3ccccc3C(=O)NCCc3ccccc3)CC2)c1 | 50* | nt | nt | 29 | nt | 4 | 12 | 5
CC(NC(=O)Nc1ccc(O)cc1)(C(F)(F)F)C(F)(F)F | 8 | 16 | 103 | 8 | 102 | 1 | nt | nt
